Measured values taken from ChEMBL document CHEMBL3580553, “Potent and Nontoxic Chemosensitizer of P-Glycoprotein-Mediated Multidrug Resistance in Cancer: Synthesis and Evaluation of Methylated Epigallocatechin, Gallocatechin, and Dihydromyricetin Derivatives” (J Med Chem, 2015).
Activity calls are given as the source filed them. No cut-off for these calls is given here.

How the values were obtained:
[1] = Selectivity index, ratio of IC50 for mouse […] cells to EC50 for modulation of P-gp (unknown origin) transfected in human MDA435/LCC6MDR cells assessed as reversing paclitaxel resistance; parameters: species or system L929
[2] = target: T1, ATP-dependent translocase ABCB1 (Homo sapiens, UniProt P08183); assay: Modulation of P-gp (unknown origin) transfected in human MDA435/LCC6MDR cells assessed as induction of intracellular doxorubicin accumulation at 2 uM after 150 mins by spectrofluorometric analysis relative to control; assay type: cell-based; conditions: 2.5 h
Outline: (§1)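 LCC6 or LCC6MDR cells (1 × 10⁶) incubated with 20 μM DOX plus 2 μM modulator, 150 min at 37 °C; 0.2% DMSO as negative control; cells washed in cold PBS, lysed in 0.75 M HCl/0.2% Triton X-100 in isopropanol; supernatant DOX fluorescence read by spectrofluorometry.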

[3] = Cytotoxicity against human LCC-6 cells after 3 days by MTS assay; assay type: functional, cell-based; conditions: LCC-6, 72 h
[4] = target: T1, ATP-dependent translocase ABCB1; assay: Modulation of P-gp (unknown origin) transfected in human MDA435/LCC6MDR cells assessed as reversible of paclitaxel resistance measured as IC50 for paclitaxel at 1 uM after 5 days by CellTiter 96 Aqueous assay relative to PTX alone treated cell; assay type: cell-based; conditions: 120 h
[5] = target: Multidrug resistance-associated protein 1 (Homo sapiens, UniProt P33527); assay: Modulation of MRP1 (unknown origin) transfected in human 2008/MRP1 cells assessed as potentiation of doxorubicin-induced cytotoxicity measured as doxorubicin IC50 at 1 uM after 5 days by MTS assay relative to doxorubicin alone treated cell; assay type: cell-based; conditions: 2008/mrp1, 120 h
Outline: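 After 5 days at 37 °C, viability was read by MTS. Doxorubicin IC50 came from nonlinear regression, and RF = IC50 without/with modulator. Parental 2008/P cells served as reference. N = 2−4, triplicates, mean ± SEM.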

[6] = target: T2, Broad substrate specificity ATP-binding cassette transporter ABCG2 (Homo sapiens, UniProt Q9UNQ0); assay: Modulation of BCRP (unknown origin) transfected in human HEK293/R2 cells assessed as potentiation of topotecan-induced cytotoxicity measured as topotecan IC50 at 1 uM after 5 days by MTS assay relative to topotecan alone treated cell; assay type: cell-based; conditions: hek293/r2, 120 h
T2 sequence (Q9UNQ0 whole entry): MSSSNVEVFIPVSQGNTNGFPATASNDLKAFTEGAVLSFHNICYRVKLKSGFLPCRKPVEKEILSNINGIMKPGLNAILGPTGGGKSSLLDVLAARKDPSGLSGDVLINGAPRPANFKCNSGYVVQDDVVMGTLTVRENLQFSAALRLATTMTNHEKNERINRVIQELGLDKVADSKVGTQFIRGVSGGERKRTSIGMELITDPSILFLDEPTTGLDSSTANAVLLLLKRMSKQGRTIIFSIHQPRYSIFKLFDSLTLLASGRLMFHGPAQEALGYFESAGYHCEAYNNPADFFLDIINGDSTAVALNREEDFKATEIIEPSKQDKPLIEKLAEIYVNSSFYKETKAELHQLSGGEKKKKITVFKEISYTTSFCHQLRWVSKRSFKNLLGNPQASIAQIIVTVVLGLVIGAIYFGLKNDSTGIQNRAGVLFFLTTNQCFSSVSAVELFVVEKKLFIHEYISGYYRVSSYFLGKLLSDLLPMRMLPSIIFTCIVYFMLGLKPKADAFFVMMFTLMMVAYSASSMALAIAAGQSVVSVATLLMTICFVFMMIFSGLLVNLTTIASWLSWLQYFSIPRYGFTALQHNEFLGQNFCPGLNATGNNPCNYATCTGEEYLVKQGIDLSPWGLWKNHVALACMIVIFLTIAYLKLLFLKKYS
Outline: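 Incubated 5 days at 37 °C; viability by MTS. Topotecan IC50 came from nonlinear regression, and RF = IC50 without/with modulator. Empty-vector HEK293/pcDNA3.1 served as reference. N = 2−4, triplicates, mean ± SEM.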

Homo sapiens [7] = organism: Homo sapiens; assay: Modulation of P-gp (unknown origin) transfected in human MDA435/LCC6MDR cells assessed as restoration of intracellular doxorubicin accumulation after 150 mins by spectrofluorometric analysis relative to parental cells; assay type: cell-based; outline: as §1
L929 = assay: Cytotoxicity against mouse L929 cells after 3 days by MTS assay; assay type: cell-based; conditions: L929, 72 h
[8] = Cytotoxicity against human MDA435/LCC6MDR cells after 3 days by MTS assay; assay type: functional, cell-based; conditions: 72 h
Homo sapiens [9] = organism: Homo sapiens; assay: Modulation of P-gp (unknown origin) transfected in human MDA435/LCC6MDR cells assessed as restoration of intracellular doxorubicin accumulation at 3 uM after 150 mins by spectrofluorometric analysis relative to parental cells; assay type: cell-based
Outline: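 LCC6MDR cells with 20 μM DOX and modulator at 0, 0.05, 0.1, 0.5, 1, 3 or 8 μM; cells lysed and intracellular DOX measured by spectrofluorometry. N = 2–5 independent experiments, mean ± SEM.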

LCC6MDR (human) = assay: Inhibition of P-gp-mediated doxorubicin efflux in human LCC6MDR cells measured at 1.5 uM after 30 to 150 mins by spectrofluorometry relative to control
LCC-6 [10] = assay: Effect on doxorubicin efflux in human LCC-6 cells measured at 1.5 uM after 30 to 150 mins by spectrofluorometry relative to control; assay type: functional, cell-based
Outline: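 Efflux: LCC6 or LCC6MDR cells preloaded with 20 μM DOX 1 h at 37 °C, washed in PBS, resuspended in DMEM ± 1.5 μM modulator; samples at 0, 30, 60, 90, 120, 150 min chilled on ice; intracellular DOX by spectrofluorometry. DMSO control; N = 3–4, mean ± SEM.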

[11] = Drug uptake in human LCC-6 cells at 20 uM after 150 mins by spectrofluorometry; assay type: ADME, cell-based; conditions: lcc-6, 2.5 h
Outline: (§2)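 LCC6 or LCC6MDR cells (3 × 10⁶) incubated with 20 or 200 μM compound or DOX, 37 °C, 150 min. Compound: pellet extracted with methanol, supernatant by reversed-phase C18 HPLC, methanol eluent, 1 mL/min, UV detection at 308 or 270 nm. DOX: lysis buffer, fluorescence by spectrofluorometer. N = 2–3, mean ± SEM.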

[12] = P-gp (unknown origin)- mediated durg uptake in human MDA435/LCC6MDR cells at 200 uM after 150 mins by spectrofluorometry relative to control; assay type: ADME, cell-based; conditions: 2.5 h, in the assay text read “by HPLC” for “by spectrofluorometry”; outline: as §2
[13] = P-gp (unknown origin)- mediated durg uptake in human MDA435/LCC6MDR cells at 20 uM after 150 mins by spectrofluorometry relative to control; assay type: ADME, cell-based; conditions: 2.5 h; outline: as §2
[14] = Drug uptake in human LCC-6 cells at 200 uM after 150 mins by spectrofluorometry; assay type: ADME, cell-based; conditions: lcc-6, 2.5 h; outline: as §2
[15] = Modulation of P-gp (unknown origin) transfected in human MDA435/LCC6MDR cells assessed as reversible of paclitaxel resistance measured as IC50 for paclitaxel at 1 uM after 5 days by CellTiter 96 Aqueous assay
LCC-6 [16] = assay: Effect on doxorubicin influx in human LCC-6 cells measured at 1.5 uM after 30 to 150 mins by spectrofluorometry relative to control; assay type: functional, cell-based
[17] = Drug uptake in human LCC-6 cells at 20 uM after 150 mins by spectrofluorometry relative to P-gp expressing cells; assay type: ADME, cell-based; conditions: lcc-6, 2.5 h; outline: as §2
[18] = target: T1, ATP-dependent translocase ABCB1; assay: Modulation of P-gp (unknown origin) transfected in human MDA435/LCC6MDR cells assessed as reversible of paclitaxel resistance measured as IC50 for paclitaxel at 10 uM after 5 days by CellTiter 96 Aqueous assay relative to PTX alone treated cell; assay type: cell-based; conditions: 120 h
Outline: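 They were held 5 days at 37 °C and viability read by CellTiter 96 AQueous (MTS). […] RF = IC50 of PTX without modulator / IC50 with modulator.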

Sequence of Multidrug resistance-associated protein 1 (P33527 whole entry): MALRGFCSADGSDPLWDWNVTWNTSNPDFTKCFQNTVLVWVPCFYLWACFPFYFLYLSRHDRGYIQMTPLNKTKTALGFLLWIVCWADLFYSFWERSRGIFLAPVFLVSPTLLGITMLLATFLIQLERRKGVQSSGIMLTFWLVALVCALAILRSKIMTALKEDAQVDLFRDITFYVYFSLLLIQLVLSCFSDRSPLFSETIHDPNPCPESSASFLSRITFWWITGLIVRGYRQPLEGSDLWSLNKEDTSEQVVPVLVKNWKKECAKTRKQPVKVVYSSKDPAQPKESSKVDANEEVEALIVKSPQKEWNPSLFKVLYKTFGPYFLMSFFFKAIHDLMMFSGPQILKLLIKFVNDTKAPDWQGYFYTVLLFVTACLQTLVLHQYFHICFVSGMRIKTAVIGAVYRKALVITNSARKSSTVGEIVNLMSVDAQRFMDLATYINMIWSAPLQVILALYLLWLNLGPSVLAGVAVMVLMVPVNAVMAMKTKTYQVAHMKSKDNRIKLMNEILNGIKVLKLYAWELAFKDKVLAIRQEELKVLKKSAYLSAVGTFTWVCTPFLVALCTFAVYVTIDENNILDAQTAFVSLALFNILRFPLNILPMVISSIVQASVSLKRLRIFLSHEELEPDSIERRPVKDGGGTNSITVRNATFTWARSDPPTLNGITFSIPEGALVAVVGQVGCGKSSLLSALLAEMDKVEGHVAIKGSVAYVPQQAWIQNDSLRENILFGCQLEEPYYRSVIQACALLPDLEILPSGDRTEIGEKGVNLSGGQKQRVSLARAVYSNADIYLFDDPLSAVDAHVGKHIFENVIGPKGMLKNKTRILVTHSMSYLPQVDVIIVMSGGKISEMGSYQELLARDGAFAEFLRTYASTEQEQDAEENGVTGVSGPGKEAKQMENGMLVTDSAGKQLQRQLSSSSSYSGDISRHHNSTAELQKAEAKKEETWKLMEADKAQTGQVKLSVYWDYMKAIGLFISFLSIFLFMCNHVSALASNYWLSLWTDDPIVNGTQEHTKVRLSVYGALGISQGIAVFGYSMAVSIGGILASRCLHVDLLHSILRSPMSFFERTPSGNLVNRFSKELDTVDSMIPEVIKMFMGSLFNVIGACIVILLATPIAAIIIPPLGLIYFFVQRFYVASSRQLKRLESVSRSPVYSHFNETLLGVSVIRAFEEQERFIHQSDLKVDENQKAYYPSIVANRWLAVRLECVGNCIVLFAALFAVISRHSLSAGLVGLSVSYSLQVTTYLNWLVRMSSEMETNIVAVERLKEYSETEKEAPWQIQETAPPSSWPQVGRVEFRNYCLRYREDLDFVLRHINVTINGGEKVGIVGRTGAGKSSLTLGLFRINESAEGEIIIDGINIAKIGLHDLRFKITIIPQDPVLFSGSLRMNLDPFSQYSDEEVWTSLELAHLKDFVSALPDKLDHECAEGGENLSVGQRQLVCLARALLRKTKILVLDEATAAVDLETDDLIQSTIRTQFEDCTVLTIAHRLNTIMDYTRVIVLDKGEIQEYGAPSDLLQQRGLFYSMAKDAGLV
T1 sequence (P08183 whole entry): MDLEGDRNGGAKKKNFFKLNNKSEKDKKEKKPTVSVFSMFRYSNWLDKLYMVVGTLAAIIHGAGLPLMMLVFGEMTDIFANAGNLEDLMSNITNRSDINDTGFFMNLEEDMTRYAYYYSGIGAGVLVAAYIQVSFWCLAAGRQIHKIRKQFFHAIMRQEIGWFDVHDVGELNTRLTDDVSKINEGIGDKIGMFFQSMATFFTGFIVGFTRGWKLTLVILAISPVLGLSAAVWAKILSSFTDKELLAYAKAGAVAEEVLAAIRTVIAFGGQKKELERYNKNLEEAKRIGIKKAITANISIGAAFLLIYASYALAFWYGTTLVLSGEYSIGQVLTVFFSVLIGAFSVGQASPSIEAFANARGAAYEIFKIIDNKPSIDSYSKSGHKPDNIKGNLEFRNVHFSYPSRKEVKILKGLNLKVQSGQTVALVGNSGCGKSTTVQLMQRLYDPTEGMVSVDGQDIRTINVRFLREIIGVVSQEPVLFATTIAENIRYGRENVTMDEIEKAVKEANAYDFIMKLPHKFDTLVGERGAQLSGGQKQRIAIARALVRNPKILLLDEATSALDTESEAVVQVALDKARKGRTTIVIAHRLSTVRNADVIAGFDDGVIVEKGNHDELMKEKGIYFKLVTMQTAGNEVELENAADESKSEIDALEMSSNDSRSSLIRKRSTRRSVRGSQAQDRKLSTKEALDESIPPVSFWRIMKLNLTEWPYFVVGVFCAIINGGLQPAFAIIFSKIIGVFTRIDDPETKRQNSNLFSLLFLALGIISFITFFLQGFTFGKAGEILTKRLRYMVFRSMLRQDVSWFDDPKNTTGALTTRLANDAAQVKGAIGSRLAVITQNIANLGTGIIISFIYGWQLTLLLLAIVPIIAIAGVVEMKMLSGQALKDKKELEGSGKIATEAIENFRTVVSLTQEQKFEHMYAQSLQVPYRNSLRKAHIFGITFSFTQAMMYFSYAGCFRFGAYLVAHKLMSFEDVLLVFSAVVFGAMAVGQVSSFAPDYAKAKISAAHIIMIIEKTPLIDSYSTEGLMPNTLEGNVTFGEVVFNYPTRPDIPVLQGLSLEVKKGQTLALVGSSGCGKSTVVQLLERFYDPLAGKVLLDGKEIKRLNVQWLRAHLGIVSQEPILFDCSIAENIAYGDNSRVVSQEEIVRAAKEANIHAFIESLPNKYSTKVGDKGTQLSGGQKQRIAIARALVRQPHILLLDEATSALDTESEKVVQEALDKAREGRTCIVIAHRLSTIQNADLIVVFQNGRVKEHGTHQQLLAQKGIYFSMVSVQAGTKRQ

fold change (FC) [2]	Ratio [4]	Drug uptake [11]	Drug uptake [12]	Drug uptake [13]	Drug uptake [14]	IC50 [15] [µM]	Drug uptake [17]	Compound	Ratio IC50/EC50 [1]	IC50 [3] [µM]	Ratio [5]	Ratio [6]	Activity (Homo sapiens [7])	IC50 (L929) [µM]	IC50 [8] [µM]	Activity (Homo sapiens [9])	inhibition (LCC6MDR (human))	Activity (LCC-6 [10])	Activity (LCC-6 [16])	Ratio [18]
2.7	43.8	–	–	–	–	–	–	COc1cc(OC)c2c(c1)O[C@H](c1cc(OC)c(OC)c(OC)c1)[C@H](OC(=O)c1ccc(F)c(NC(=O)c3cc(OC)c(OC)c(OC)c3)c1)C2	>467	> 100	0.9	2.3	–	> 100	> 100	Active	Active	inactive	–	–
2.7	–	Active	Not Active	Not Active	Active	–	–	COc1cc(OC)c2c(c1)O[C@H](c1cc(OC)c(OC)c(OC)c1)[C@H](OC(=O)/C=C/c1cc(OC)c(OC)c(OC)c1)C2	–	> 100	–	–	Dose-dependent effect	> 100	> 100	Active	Active	inactive	inactive	–
–	–	–	–	–	–	–	Active	COc1cccc2c1C(=O)c1c(O)c3c(c(O)c1C2=O)C[C@@](O)(C(=O)CO)C[C@@H]3O[C@H]1C[C@H](N)[C@H](O)[C@H](C)O1 [DOXORUBICIN]	–	–	–	–	–	–	–	–	–	–	–	–

The remaining lines, values behind:

Compound	fold change (FC) [2]	Ratio [4]	Drug uptake [11]	Drug uptake [12]	Drug uptake [13]	Drug uptake [14]	IC50 [15] [µM]	Drug uptake [17]	Ratio IC50/EC50 [1]	IC50 [3] [µM]	Ratio [5]	Ratio [6]	Activity (Homo sapiens [7])	IC50 (L929) [µM]	IC50 [8] [µM]	Activity (Homo sapiens [9])	inhibition (LCC6MDR (human))	Activity (LCC-6 [10])	Activity (LCC-6 [16])	Ratio [18]
COc1cc(OC)c2c(c1)O[C@H](c1cc(OC)c(OC)c(OC)c1)[C@H](OC(=O)c1ccc(F)c(NC(=O)c3ccc(OC)c(OC)c3)c1)C2	2.5	48.2	–	–	–	–	–	–	>698	> 100	0.8	2.7	Dose-dependent effect	> 100	> 100	–	–	–	–	–
COc1ccc(CCN(C)CCCC(C#N)(c2ccc(OC)c(OC)c2)C(C)C)cc1OC (stereo unspecified)	–	–	–	–	–	–	–	–	–	–	–	–	Dose-dependent effect	–	–	Active	–	–	–	–
COc1cc(OC)c2c(c1)O[C@H](c1cc(OC)c(OC)c(OC)c1)[C@@H](OC(=O)c1ccc(F)c(NC(=O)c3cc(OC)c(OC)c(OC)c3)c1)C2	–	53.6	Active	Not Active	Not Active	Active	0.0027	–	>714	> 100	2.6	12.3	–	> 100	> 100	–	–	–	–	–
COc1cc(OC)c2c(c1)O[C@H](c1cc(OC)c(OC)c(OC)c1)[C@@H](OC(=O)c1ccc(F)c(NC(=O)c3ccc(OC)c(OC)c3)c1)C2	–	31.4	–	–	–	–	0.0046	–	>585	> 100	2.6	10.4	–	> 100	> 100	–	–	–	–	–
O=C(O[C@@H]1Cc2c(O)cc(O)cc2O[C@@H]1c1cc(O)c(O)c(O)c1)c1cc(O)c(O)c(O)c1 [EPIGALOCATECHIN GALLATE]	–	1.2	–	–	–	–	–	–	–	69.1	–	–	–	82.3	56	–	–	–	–	1.2
